Experimental data taken from ChEMBL document CHEMBL5252608, “Eremoxylarins D-J, Antibacterial Eremophilane Sesquiterpenes Discovered from an Endolichenic Strain of Xylaria hypoxylon” (J Nat Prod, 2023).
Activity calls are given as the source filed them. No cut-off for these calls is given here.

Tests used:
Human coronavirus 229E [1] = assay: Antiviral activity against HCoV-229E harboring luciferase reporter gene infected in human Huh-7 cells assessed as reduction in viral replication pre-incubated for 1 hrs followed by replacement with fresh media for 6 hrs by renilla luciferase based luminometer analysis; type: functional, organism-based
How it was run: (§1)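 Huh-7 or Huh-7/TMPRSS2 cells in DMEM GlutaMAX-I with 10% FBS. Inoculated with luciferase-reporter HCoV-229E at MOI 0.5 for 1 h at 37 °C with compound at increasing concentrations (highest 50 μM). Virus then replaced by compound-containing medium for 6 h. Lysed for Renilla luciferase luminescence, normalised to DMSO control. Triplicate measures, 3 independent experiments, mean ± SEM.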

Human coronavirus 229E [2] = assay: Antiviral activity against HCoV-229E harboring luciferase reporter gene infected in human Huh-7 cells expressing TMPRSS2 assessed as reduction in viral replication pre-incubated for 1 hrs followed by replacement with fresh media for 6 hrs by renilla luciferase based luminometer analysis; type: functional, organism-based; conditions: time 7.0 hrs; how it was run: as §1
[3] = Selectivity index, ratio of CC50 for human Huh-7 cells to IC50 for antiviral activity against HCoV-229E harboring luciferase reporter gene infected in human Huh-7 cells; type: toxicity, cell-based; conditions: read-out: Ratio CC50/IC50
How it was run: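 Huh-7 cells (6×10^4/well) seeded and held 16 h at 37 °C, 5% CO₂, then treated 24 h with increasing compound concentrations. MTS viability read as formazan absorbance at 490 nm; CC50 derived, 3 experiments. Ratio taken against IC50 from the luciferase-reporter HCoV-229E infection assay in Huh-7 cells (MOI 0.5, 1 h plus 6 h).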

Human coronavirus 229E [4] = assay: Antiviral activity against HCoV-229E harboring luciferase reporter gene infected in human Huh-7 cells assessed as reduction in viral replication upto 50 uM pre-incubated for 1 hrs followed by replacement with fresh media for 6 hrs by renilla luciferase based luminometer analysis; type: functional, organism-based; conditions: time 7.0 hrs; how it was run: as §1
Human coronavirus 229E [5] = assay: Antiviral activity against HCoV-229E harboring luciferase reporter gene infected in human Huh-7 cells expressing TMPRSS2 assessed as reduction in viral replication upto 50 uM pre-incubated for 1 hrs followed by replacement with fresh media for 6 hrs by renilla luciferase based luminometer analysis; type: functional, organism-based; conditions: time 7.0 hrs; how it was run: as §1

In the case of `C=C(C=O)[C@H]1CC=C2[C@H](OC(=O)/C(C)=C/CCCCCCC)CC[C@H](C(=O)O)[C@@]2(C)C1`, the IC50 (Human coronavirus 229E [1]) is reported as 18.1 µM, the Activity (Human coronavirus 229E [1]; time 7.0 hrs) is reported as “Active” and the Activity (Human coronavirus 229E [2]) is reported as “Active”. For the same compound, the selectivity ratio [3] was 2.57.
In the case of `C=C(C=O)[C@H]1CC=C2[C@H](OC(=O)/C(C)=C/C=C/CCCCC)CC[C@H](C(=O)O)[C@@]2(C)C1`, the Activity (Human coronavirus 229E [4]) is reported as “inactive” and the Activity (Human coronavirus 229E [5]) is reported as “inactive”.
